From publication PMC6977399 (Clinical Pharmacology and Therapeutics, 2019)

Legend:
[1] = Fenebrutinib plasma exposure at 200 mg b.i.d. in the clinical DDI study; format: in vivo; conditions: human, oral, observed Cmax at steady-state, data not shown
CYP2C19 = CYP2C19 (Homo sapiens, UniProt P33261); test: CYP inhibition in human liver microsomes; format: in vitro ADME; conditions: up to 15 μM
Procedure, shortened: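 Reversible inhibition: test compound pre-incubated 10 min at 37°C with pooled human liver microsomes plus an isoform-selective probe substrate. Reaction started with NADPH (1.3 mM), then quenched with 3% formic acid in acetonitrile containing internal standard. CYP-specific metabolite formation measured by LC-MS/MS. Activity expressed as % control = (peak area ratio with compound / without compound) × 100.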

human OAT3 = molecular target: T1, human OAT3 (Homo sapiens, UniProt Q8TCC7); test: Inhibition of OAT3-mediated estrone-3-sulfate uptake in HEK293 cells; format: in vitro ADME
T1 sequence (Q8TCC7 1-542): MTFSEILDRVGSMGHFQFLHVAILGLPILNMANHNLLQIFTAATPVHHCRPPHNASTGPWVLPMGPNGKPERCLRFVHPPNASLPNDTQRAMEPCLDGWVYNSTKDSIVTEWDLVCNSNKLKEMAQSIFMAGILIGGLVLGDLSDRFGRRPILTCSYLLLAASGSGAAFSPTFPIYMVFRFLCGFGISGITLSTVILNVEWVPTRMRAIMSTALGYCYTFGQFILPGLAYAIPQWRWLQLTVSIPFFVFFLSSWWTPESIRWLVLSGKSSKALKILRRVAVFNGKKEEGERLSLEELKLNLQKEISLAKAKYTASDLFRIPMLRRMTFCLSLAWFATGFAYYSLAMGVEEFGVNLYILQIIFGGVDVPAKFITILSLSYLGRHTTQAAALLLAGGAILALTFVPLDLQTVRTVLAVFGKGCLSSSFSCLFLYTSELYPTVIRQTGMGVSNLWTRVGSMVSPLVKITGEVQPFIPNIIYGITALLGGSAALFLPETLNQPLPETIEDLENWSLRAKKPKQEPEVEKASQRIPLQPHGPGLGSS
Procedure, shortened: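 HEK293 cells stably expressing human OAT3, with mock-transfected HEK293 as control cells. Uptake was run at 37°C in HK buffer (pH 7.4) with 1 μM ³H-estrone-3-sulfate plus test compound or DMSO vehicle. Cells were washed twice, lysed in 0.1 M NaOH, and counted by liquid scintillation. Transporter-specific uptake was taken as uptake in transfected cells minus uptake in control cells.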

CYP3A = conditions: 200 mg b.i.d.; based on MDZ AUC increase, weak > 1.25 to < 2-fold
OATP1B3 = molecular target: T2, OATP1B3 (Homo sapiens, UniProt Q9NPD5); test: Inhibition of OATP1B3-mediated CCK-8 uptake in HEK293 cells; format: in vitro ADME
T2 sequence (Q9NPD5 1-702): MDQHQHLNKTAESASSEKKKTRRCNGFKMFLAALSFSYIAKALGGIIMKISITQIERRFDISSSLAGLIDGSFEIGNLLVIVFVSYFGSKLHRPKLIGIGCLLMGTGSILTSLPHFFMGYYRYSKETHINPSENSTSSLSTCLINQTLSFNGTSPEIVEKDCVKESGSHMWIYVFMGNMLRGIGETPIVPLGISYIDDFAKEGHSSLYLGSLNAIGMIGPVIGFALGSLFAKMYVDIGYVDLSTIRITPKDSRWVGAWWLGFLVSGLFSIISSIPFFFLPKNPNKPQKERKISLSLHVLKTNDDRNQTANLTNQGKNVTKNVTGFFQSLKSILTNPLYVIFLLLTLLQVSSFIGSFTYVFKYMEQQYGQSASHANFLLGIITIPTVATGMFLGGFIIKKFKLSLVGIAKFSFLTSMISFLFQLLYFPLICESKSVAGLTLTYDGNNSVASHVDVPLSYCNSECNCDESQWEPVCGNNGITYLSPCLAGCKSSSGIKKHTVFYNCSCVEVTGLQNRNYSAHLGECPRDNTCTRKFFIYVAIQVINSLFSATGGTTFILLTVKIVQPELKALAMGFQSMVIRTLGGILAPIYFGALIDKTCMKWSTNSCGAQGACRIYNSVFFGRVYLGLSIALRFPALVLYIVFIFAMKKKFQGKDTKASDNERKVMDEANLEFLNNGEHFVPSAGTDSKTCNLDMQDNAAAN

[2] = phase I single-ascending and multiple-ascending dose studies; cited from earlier work
Bruton's tyrosine kinase = conditions: phase I studies; cited from earlier work

CYP2C19, sequence (P33261 whole entry, canonical isoform): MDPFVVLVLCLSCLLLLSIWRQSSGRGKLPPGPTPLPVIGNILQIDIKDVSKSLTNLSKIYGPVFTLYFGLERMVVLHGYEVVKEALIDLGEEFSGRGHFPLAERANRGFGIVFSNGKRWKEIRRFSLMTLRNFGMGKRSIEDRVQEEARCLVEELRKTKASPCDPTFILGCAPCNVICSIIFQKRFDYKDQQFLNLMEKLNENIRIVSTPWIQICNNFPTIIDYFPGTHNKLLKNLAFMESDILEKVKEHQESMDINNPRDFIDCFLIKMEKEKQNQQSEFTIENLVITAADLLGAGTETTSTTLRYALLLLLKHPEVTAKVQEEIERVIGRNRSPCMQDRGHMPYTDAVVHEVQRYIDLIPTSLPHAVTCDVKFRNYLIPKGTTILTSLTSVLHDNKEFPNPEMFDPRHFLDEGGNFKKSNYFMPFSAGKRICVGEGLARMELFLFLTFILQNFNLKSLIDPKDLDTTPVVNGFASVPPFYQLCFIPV

## C[C@H]1CN(C2COC2)CCN1c1ccc(Nc2cc(-c3ccnc(N4CCn5c(cc6c5CC(C)(C)C6)C4=O)c3CO)cn(C)c2=O)nc1 [fenebrutinib]
[1]
  Cmax: ~1000 nM
CYP2C19
  reversible or time-dependent inhibition of CYP2C19: No reversible or time‐dependent inhibition
Human OAT3; at clinically relevant concentrations
  inhibition of OAT3 uptake transporter: no evidence of inhibition
Human OAT3; up to 30 μM, the highest concentration tested, HEK293 cells
  influence on OAT3-mediated accumulation of estrone-3-sulfate: did not influence
CYP3A
  clinical classification as CYP3A inhibitor: weak inhibitor
OATP1B3
  IC50: 7.15 µM
OATP1B3; human, HEK293 cells stably expressing human OATP1B3, pH 7.4, probe CCK-8 (0.1 μM)
  inhibition at 30 μM: 86.7%
[2]
  terminal half-life (t1/2): 4−10 hours
Bruton's tyrosine kinase
  plasma concentration showing target engagement: 100 nM
